# From ChEMBL document CHEMBL4706684, “Discovering High Potent Hsp90 Inhibitors as Antinasopharyngeal Carcinoma Agents through Fragment Assembling Approach” (J Med Chem, 2021)
# Active and inactive are the calls of the source. The calls are words filed in the database; no cut-off is given here.
# Columns and labels:
# CNE-2 [1] = test: Induction of apoptosis in human CNE-2 cells assessed as late apoptosis cells level at 20 nM incubated for 12 hrs by Annexin-V/FITC staining based FACS analysis (reference value: 1.45%); type: cell-based; conditions: cne-2, 12 h, 0.02 µM
# CNE-2 [2] = test: Induction of apoptosis in human CNE-2 cells assessed as viable cells level at 100 nM incubated for 12 hrs by Annexin-V/FITC staining based FACS analysis (reference value: 96.7%); type: cell-based; conditions: read-out: Activity
# How it was run: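 CNE2 cells (RPMI 1640 with 10% FBS) were seeded at 5 × 10⁴ cells per well. After 24 h they were treated with compound in 0.05% DMSO for 12 h. Cells were then washed twice with PBS, pelleted, and stained in binding buffer with Annexin V-FITC and PI for flow cytometry.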
# CNE-2 [3] = test: Induction of apoptosis in human CNE-2 cells assessed as early apoptosis cells level at 100 nM incubated for 12 hrs by Annexin-V/FITC staining based FACS analysis (reference value: 1.45%); type: cell-based; conditions: cne-2, 12 h, 0.1 µM
# CNE-2 [4] = test: Antitumor activity against human CNE-2 cells xenografted in nu/nu mouse assessed as inhibition of tumor growth at 1 mg/kg, po for 32 days; type: functional, organism-based; conditions: time 32.0 day
structure (smiles),measurement,setting,value
CC(C)(C)c1ccc(Cn2cc(-c3cc(O)c(O)c(O)c3)nn2)cc1,Activity,CNE-2 [1],2.19%
same,viability at 0.1 µM,CNE-2 [2],78.6%
same,Activity,CNE-2 [3],6.22%
same,TGI,CNE-2 [4],Active
